These compounds were tested against T1, NAD-dependent protein deacetylase sirtuin-2 (Homo sapiens) (UniProt Q8IXJ6) (assay: Inhibition of recombinant human C-terminal His-tagged SIRT2 (50 to 389 end residues) expressed in Escherichia coli at 10 uM using p53 derived (379 to 382 residues) fluorogenic peptide substrate RHKK(Ac)-AMC preincubated for 10 mins followed by substrate addition in presence of NAD+ by fluorescence assay relative to control).
T1 sequence (whole entry): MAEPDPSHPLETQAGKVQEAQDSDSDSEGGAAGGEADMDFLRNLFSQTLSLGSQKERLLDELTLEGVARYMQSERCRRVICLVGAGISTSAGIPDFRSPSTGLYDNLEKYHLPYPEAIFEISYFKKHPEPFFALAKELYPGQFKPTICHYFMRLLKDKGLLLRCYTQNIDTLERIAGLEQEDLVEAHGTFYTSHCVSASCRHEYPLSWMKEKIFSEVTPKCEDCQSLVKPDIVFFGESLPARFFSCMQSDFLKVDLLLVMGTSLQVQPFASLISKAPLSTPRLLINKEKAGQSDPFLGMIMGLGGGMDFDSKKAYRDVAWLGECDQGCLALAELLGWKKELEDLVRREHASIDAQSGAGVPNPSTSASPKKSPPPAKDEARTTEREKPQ
Summary of the method: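 Two-step fluorogenic assay with p53 379–382 RHKK(Ac)-AMC. Compound (from 10 mM DMSO stock) preincubated ~10 min with human SIRT before substrate addition. Developer then releases fluorophore, read at ex 360/em 460 nm.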

Row | Compound | inhibition
1 | O=c1c2c3c(sc2ncn1Cc1cccc(-c2ccccc2)c1)CC(Nc1ccc(F)cc1)CC3 (centres undefined) | 52%
2 | Cc1ccc(NC2CCc3c(sc4ncn(Cc5cccc6ccccc56)c(=O)c34)C2)cc1 (centres undefined) | 50%
3 | COc1ccc2ccccc2c1Cn1cnc2sc3c(c2c1=O)CCC(NCCN1CCOCC1)C3 (centres undefined) | 70%
4 | COc1ccc2ccccc2c1Cn1cnc2sc3c(c2c1=O)CCC(NC1CCc2ccccc21)C3 (centres undefined) | 59%
5 | COc1ccccc1Cn1cnc2sc3c(c2c1=O)CCC(NCCc1cccnc1)C3 (centres undefined) | 38%
6 | O=c1c2c3c(sc2ncn1Cc1cccc2ccccc12)CC(NCc1ccc(Cl)cc1)CC3 (centres undefined) | 64%
7 | O=c1c2c3c(sc2ncn1Cc1ccc2ccccc2c1)CC(NCc1cccs1)CC3 (centres undefined) | 62%
8 | O=c1c2c3c(sc2ncn1Cc1ccccc1)CC(NCc1ccccc1)CC3 (centres undefined) | 57%
9 | O=c1c2c3c(sc2ncn1Cc1cccc(-c2ccccc2)c1)CC(NCc1ccccc1F)CC3 (centres undefined) | 43%
10 | O=c1c2c3c(sc2ncn1Cc1ccc2ccccc2c1)CC(NCc1ccccc1Cl)CC3 (centres undefined) | 43%
11 | O=c1c2c3c(sc2ncn1Cc1cccc2ccccc12)CC(NC1CCCC1)CC3 (centres undefined) | 61%
12 | O=c1c2c3c(sc2ncn1Cc1ccc2ccccc2c1)CC(NC1CCc2ccccc21)CC3 (centres undefined) | 60%
13 | COc1ccccc1Cn1cnc2sc3c(c2c1=O)CCC(NCc1ccncc1)C3 (centres undefined) | 64%
14 | COc1cccc(Cn2cnc3sc4c(c3c2=O)CCC(NCc2ccccc2)C4)c1 (centres undefined) | 64%
15 | COc1ccc(Cn2cnc3sc4c(c3c2=O)CCC(Nc2ccc3c(c2)OCO3)C4)c2ccccc12 (centres undefined) | 38%
16 | O=c1c2c3c(sc2ncn1Cc1ccc2ccccc2c1)CC(NC1CCCC1)CC3 (centres undefined) | 63%
17 | O=c1c2c3c(sc2ncn1Cc1ccccc1)CC(NCc1ccccc1Cl)CC3 (centres undefined) | 67%
18 | COc1cccc(Cn2cnc3sc4c(c3c2=O)CCC(NCCc2cccnc2)C4)c1 (centres undefined) | 40%
19 | O=c1c2c3c(sc2ncn1Cc1cccc2ccccc12)CC(NCCC1CCCCC1)CC3 (centres undefined) | 65%
20 | COc1cccc(Cn2cnc3sc4c(c3c2=O)CCC(NCC2CCCCC2)C4)c1 (centres undefined) | 62%

Row | Compound | inhibition
21 | O=c1c2c3c(sc2ncn1Cc1ccc2ccccc2c1)CC(NC1CCCc2ccccc21)CC3 (centres undefined) | 37%
22 | Cc1noc(C)c1CNC1CCc2c(sc3ncn(Cc4cccc(-c5ccccc5)c4)c(=O)c23)C1 (centres undefined) | 60%
23 | Cc1ccc(NC2CCc3c(sc4ncn(Cc5cccc(-c6ccccc6)c5)c(=O)c34)C2)cc1 (centres undefined) | 27%
24 | COc1ccccc1Cn1cnc2sc3c(c2c1=O)CCC(NCc1cncnc1)C3 (centres undefined) | 45%
25 | COc1ccccc1NC1CCc2c(sc3ncn(Cc4c(OC)ccc5ccccc45)c(=O)c23)C1 (centres undefined) | 29%
26 | COc1ccc(Cn2cnc3sc4c(c3c2=O)CCC(NCc2ccccc2F)C4)c2ccccc12 (centres undefined) | 71%
27 | O=c1c2c3c(sc2ncn1Cc1cccc(-c2ccccc2)c1)CC(NC1CCCc2ccccc21)CC3 (centres undefined) | 22%
28 | COc1ccc(CNC2CCc3c(sc4ncn(Cc5ccccc5)c(=O)c34)C2)cn1 (centres undefined) | 48%
29 | O=c1c2c3c(sc2ncn1Cc1ccc2ccccc2c1)CC(NCCC1CCCCC1)CC3 (centres undefined) | 59%
30 | COc1ccc2ccccc2c1Cn1cnc2sc3c(c2c1=O)CCC(NCc1ccc(C#N)cc1)C3 (centres undefined) | 75%
31 | COc1ccccc1Cn1cnc2sc3c(c2c1=O)CCC(NCc1ccco1)C3 (centres undefined) | 43%
32 | O=c1c2c3c(sc2ncn1Cc1cccc2ccccc12)CC(NCc1ccccc1Cl)CC3 (centres undefined) | 46%
33 | COCCNC1CCc2c(sc3ncn(Cc4cccc(-c5ccccc5)c4)c(=O)c23)C1 (centres undefined) | 70%
34 | COc1ccc2ccccc2c1Cn1cnc2sc(CCN)c(C)c2c1=O | 25%
35 | COc1ccccc1NC1CCc2c(sc3ncn(Cc4cccc5ccccc45)c(=O)c23)C1 (centres undefined) | 22%
36 | CC(=O)NCCNC1CCc2c(sc3ncn(Cc4ccc5ccccc5c4)c(=O)c23)C1 (centres undefined) | 47%
37 | O=c1c2c3c(sc2ncn1Cc1ccccc1)CC(NCC1CCCCC1)CC3 (centres undefined) | 56%
38 | O=c1c2c3c(sc2ncn1Cc1cccc2cccnc12)CC(NCCN1CCCC1)CC3 (centres undefined) | 29%
39 | COc1ccc2ccccc2c1Cn1cnc2sc3c(c2c1=O)CCC(NC1CCCc2ccccc21)C3 (centres undefined) | 34%
